ChEMBL document CHEMBL1671845, “Inhibitors of HCV NS5A: From Iminothiazolidinones to Symmetrical Stilbenes” (ACS Med Chem Lett, 2011)

System: Hepatitis C virus
Test: Antiviral activity against HCV1b infected in human HuH7 cells assessed as inhibition of viral replication after 72 hrs by FRET assay
Type: functional, organism-based, Hepacivirus hominis
Settings: genotype 1b, Huh-7, 72 h
Method in brief: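 Dual-replicon screen pairing an HCV genotype 1b replicon with a bovine viral diarrhea virus replicon, run in high-throughput mode. Results are reported as EC50.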

Row | Structure (SMILES) | EC50 [nM]
1 | C[C@H](NC(=O)OCc1ccccc1)C(=O)Nc1ccc(C2S/C(=N\c3cccc(F)c3)N(Cc3ccco3)C2=O)cc1 (stereo partly drawn) | 580
2 | O=C(Nc1ccc(C2S/C(=N\c3cccc(F)c3)N(Cc3ccco3)C2=O)cc1)OCc1ccccc1 (stereo not drawn) | 150000
3 | O=C(COCc1ccccc1)Nc1ccc(C2S/C(=N\c3cccc(F)c3)N(Cc3ccco3)C2=O)cc1 (stereo not drawn) | 61000
4 | CC(OCc1ccccc1)C(=O)Nc1ccc(C2S/C(=N\c3cccc(F)c3)N(Cc3ccco3)C2=O)cc1 (stereo not drawn) | 132000
5 | O=C(CCc1ccccc1)Nc1ccc(C2S/C(=N\c3cccc(F)c3)N(Cc3ccco3)C2=O)cc1 (stereo not drawn) | 75000
6 | COC(=O)CCCC(=O)Nc1ccc(C2S/C(=N\c3cccc(F)c3)N(Cc3ccco3)C2=O)cc1 (stereo not drawn) | 150000
7 | C[C@@H](NC(=O)OCc1ccccc1)C(=O)Nc1ccc(C2S/C(=N\c3cccc(F)c3)N(Cc3ccco3)C2=O)cc1 (stereo partly drawn) | 96000
8 | O=C(Nc1ccc(C2S/C(=N\c3cccc(F)c3)N(Cc3ccco3)C2=O)cc1)[C@H]1CCCN1C(=O)OCc1ccccc1 (stereo partly drawn) | 6500
9 | O=C(CNC(=O)OCc1ccccc1)Nc1ccc(C2S/C(=N\c3cccc(F)c3)N(Cc3ccco3)C2=O)cc1 (stereo not drawn) | 5000
10 | CC(C)(C)OC[C@H](NC(=O)OCc1ccccc1)C(=O)Nc1ccc(C2S/C(=N\c3cccc(F)c3)N(Cc3ccco3)C2=O)cc1 (stereo partly drawn) | > 50000
11 | CC[C@@H](C)[C@H](NC(=O)OCc1ccccc1)C(=O)Nc1ccc(C2S/C(=N\c3cccc(F)c3)N(Cc3ccco3)C2=O)cc1 (stereo partly drawn) | 6000
12 | O=C(N[C@@H](CSCc1ccccc1)C(=O)Nc1ccc(C2S/C(=N\c3cccc(F)c3)N(Cc3ccco3)C2=O)cc1)OCc1ccccc1 (stereo partly drawn) | > 50000
13 | O=C(N[C@@H](Cc1ccccc1)C(=O)Nc1ccc(C2S/C(=N\c3cccc(F)c3)N(Cc3ccco3)C2=O)cc1)OCc1ccccc1 (stereo partly drawn) | > 50000
14 | C[C@H](NC(=O)c1ccccc1)C(=O)Nc1ccc(C2S/C(=N\c3cccc(F)c3)N(Cc3ccco3)C2=O)cc1 (stereo partly drawn) | 1900
15 | O=C(Nc1ccc(C2S/C(=N\c3cccc(F)c3)N(Cc3ccco3)C2=O)cc1)[C@@H]1CCCN1C(=O)c1ccccc1 (stereo partly drawn) | 7900
16 | C[C@H](NC(=O)CCc1ccccc1)C(=O)Nc1ccc(C2S/C(=N\c3cccc(F)c3)N(Cc3ccco3)C2=O)cc1 (stereo partly drawn) | 3100
17 | O=C(Nc1ccc(C2S/C(=N\c3cccc(F)c3)N(Cc3ccco3)C2=O)cc1)[C@@H]1CCCN1C(=O)CCc1ccccc1 (stereo partly drawn) | 5100
18 | C[C@H](NC(=O)OCc1ccccc1)C(=O)Nc1ccc(C2S/C(=N\c3ccc(C(F)(F)F)cc3)N(Cc3ccco3)C2=O)cc1 (stereo partly drawn) | 2200
19 | C[C@H](NC(=O)OCc1ccccc1)C(=O)Nc1ccc(C2S/C(=N\c3ccc(C(F)(F)F)c(F)c3)N(Cc3ccco3)C2=O)cc1 (stereo partly drawn) | 2500
20 | O=C(Nc1ccc(C2S/C(=N\c3ccc(C(F)(F)F)c(F)c3)N(Cc3ccco3)C2=O)cc1)[C@@H]1CCCN1C(=O)OCc1ccccc1 (stereo partly drawn) | 2200
21 | O=C(Nc1ccc(C2S/C(=N\c3ccc(Cl)cc3)N(Cc3ccco3)C2=O)cc1)[C@@H]1CCCN1C(=O)OCc1ccccc1 (stereo partly drawn) | 1170
22 | CCc1ccc(/N=C2\SC(c3ccc(NC(=O)[C@H](C)NC(=O)OCc4ccccc4)cc3)C(=O)N2Cc2ccco2)cc1 (stereo partly drawn) | 1500
23 | CCc1ccc(/N=C2\SC(c3ccc(NC(=O)[C@@H]4CCCN4C(=O)OCc4ccccc4)cc3)C(=O)N2Cc2ccco2)cc1 (stereo partly drawn) | 1800
24 | O=C(Nc1ccc(/C=C/c2ccc(NC(=O)[C@H]3CCCN3C(=O)Cc3ccccc3)cc2)cc1)[C@H]1CCCN1C(=O)Cc1ccccc1 | > 10000
25 | O=C(Nc1ccc(/C=C/c2ccc(NC(=O)[C@H]3CCCN3C(=O)OCc3ccccc3)cc2)cc1)[C@H]1CCCN1C(=O)OCc1ccccc1 | > 10000

The next lines start with the values.

Row | EC50 [nM] | Structure (SMILES)
26 | 110 | O=C(Nc1ccc(C2S/C(=N\c3cccc(F)c3)N(Cc3ccco3)C2=O)cc1)[C@@H]1CCCN1C(=O)OCc1ccccc1 (stereo partly drawn)
27 | 6 | C[C@H](NC(=O)Cc1ccccc1)C(=O)Nc1ccc(C2S/C(=N\c3cccc(F)c3)N(Cc3ccco3)C2=O)cc1 (stereo partly drawn)
28 | 23 | O=C(Nc1ccc(C2S/C(=N\c3cccc(F)c3)N(Cc3ccco3)C2=O)cc1)[C@@H]1CCCN1C(=O)Cc1ccccc1 (stereo partly drawn)
29 | 650 | C[C@H](NC(=O)OCc1ccccc1)C(=O)Nc1ccc(C2S/C(=N\c3cccc(F)c3)N(CC3CCCO3)C2=O)cc1 (stereo partly drawn)
30 | 25 | C[C@H](NC(=O)OCc1ccccc1)C(=O)Nc1ccc(C2S/C(=N\c3cccc(F)c3)N(Cc3cnccn3)C2=O)cc1 (stereo partly drawn)
31 | 38 | O=C(Nc1ccc(C2S/C(=N\c3cccc(F)c3)N(Cc3cnccn3)C2=O)cc1)[C@@H]1CCCN1C(=O)OCc1ccccc1 (stereo partly drawn)
32 | 35 | C[C@H](NC(=O)OCc1ccccc1)C(=O)Nc1ccc(C2S/C(=N\c3cccc(F)c3)N(Cc3ccccn3)C2=O)cc1 (stereo partly drawn)
33 | 2 | O=C(Nc1ccc(C2S/C(=N\c3cccc(F)c3)N(Cc3ccccn3)C2=O)cc1)[C@@H]1CCCN1C(=O)OCc1ccccc1 (stereo partly drawn)
34 | 26 | C[C@H](NC(=O)OCc1ccccc1)C(=O)Nc1ccc(C2S/C(=N\c3cccc(F)c3)N(Cc3cccnc3)C2=O)cc1 (stereo partly drawn)
35 | 550 | C[C@H](NC(=O)OCc1ccccc1)C(=O)Nc1ccc(C2S/C(=N\c3cccc(F)c3)N(Cc3ccc(F)c(F)c3F)C2=O)cc1 (stereo partly drawn)
36 | 600 | O=C(Nc1ccc(C2S/C(=N\c3cccc(F)c3)N(Cc3ccc(F)c(F)c3F)C2=O)cc1)[C@@H]1CCCN1C(=O)OCc1ccccc1 (stereo partly drawn)
37 | 980 | O=C(Nc1ccc(C2S/C(=N\c3ccc(C(F)(F)F)cc3)N(Cc3ccco3)C2=O)cc1)[C@@H]1CCCN1C(=O)OCc1ccccc1 (stereo partly drawn)
38 | 510 | C[C@H](NC(=O)OCc1ccccc1)C(=O)Nc1ccc(C2S/C(=N\c3ccc(Cl)cc3)N(Cc3ccco3)C2=O)cc1 (stereo partly drawn)
39 | 37 | C[C@H](NC(=O)OCc1ccccc1)C(=O)Nc1ccc(C2S/C(=N\c3ccc(C#N)cc3)N(Cc3ccco3)C2=O)cc1 (stereo partly drawn)
40 | 86 | N#Cc1ccc(/N=C2\SC(c3ccc(NC(=O)[C@@H]4CCCN4C(=O)OCc4ccccc4)cc3)C(=O)N2Cc2ccco2)cc1 (stereo partly drawn)
41 | 10 | C[C@H](NC(=O)OCc1ccccc1)C(=O)Nc1ccc(C2S/C(=N\c3cccc4c3OCCO4)N(Cc3ccco3)C2=O)cc1 (stereo partly drawn)
42 | 9 | O=C(Nc1ccc(C2S/C(=N\c3cccc4c3OCCO4)N(Cc3ccco3)C2=O)cc1)[C@@H]1CCCN1C(=O)OCc1ccccc1 (stereo partly drawn)
43 | 20 | C[C@H](NC(=O)OCc1ccccc1)C(=O)Nc1ccc(C2S/C(=N\c3cccc4ncccc34)N(Cc3ccco3)C2=O)cc1 (stereo partly drawn)
44 | 10 | O=C(Nc1ccc(C2S/C(=N\c3cccc4ncccc34)N(Cc3ccco3)C2=O)cc1)[C@@H]1CCCN1C(=O)OCc1ccccc1 (stereo partly drawn)
45 | 15 | C[C@H](NC(=O)OCc1ccccc1)C(=O)Nc1ccc(C2S/C(=N\c3ccc(N4CCOCC4)cc3)N(Cc3ccco3)C2=O)cc1 (stereo partly drawn)
46 | 20 | O=C(Nc1ccc(C2S/C(=N\c3ccc(N4CCOCC4)cc3)N(Cc3ccco3)C2=O)cc1)[C@@H]1CCCN1C(=O)OCc1ccccc1 (stereo partly drawn)
47 | 0.086 | O=C(Nc1ccc(/C=C/c2ccc(NC(=O)[C@@H]3CCCN3C(=O)Cc3ccccc3)cc2)cc1)[C@@H]1CCCN1C(=O)Cc1ccccc1
48 | 10 | O=C(Nc1ccc(/C=C/c2ccc(NC(=O)[C@@H]3CCCN3C(=O)OCc3ccccc3)cc2)cc1)[C@@H]1CCCN1C(=O)OCc1ccccc1

System: not listed separately
Test: Cytotoxicity against human HuH7 cells
Type: cell-based, Huh-7
Settings: not given

Row | Structure (SMILES) | CC50 [nM]
49 | C[C@H](NC(=O)OCc1ccccc1)C(=O)Nc1ccc(C2S/C(=N\c3cccc(F)c3)N(Cc3ccco3)C2=O)cc1 (stereo partly drawn) | > 100000

System: not listed separately
Test: Chemical stability of the compound in DMSO assessed as conversion of (2S)-1-(4-(3-(3-fluorophenyl)-1-(furan-2-ylmethyl)-4-hydroxy-5-oxo-2-thioxoimidazolidin- 4-yl)phenylamino)-1-oxopropan-2-ylcarbamate after 18 hrs by HPLC analysis
Type: physicochemical
Settings: not given

Row | Structure (SMILES) | Stability
50 | C[C@H](NC(=O)OCc1ccccc1)C(=O)Nc1ccc(C2S/C(=N\c3cccc(F)c3)N(Cc3ccco3)C2=O)cc1 (stereo partly drawn) | Unstable
51 | C[C@H](NC(=O)Cc1ccccc1)C(=O)Nc1ccc(C2S/C(=N\c3cccc(F)c3)N(Cc3ccco3)C2=O)cc1 (stereo partly drawn) | Unstable

System: not listed separately
Test: Chemical stability of the compound in DMSO assessed as conversion of (2S)-N-(4-(3-(3-Fluorophenyl)-1-(furan-2-ylmethyl)-4-hydroxy-5-oxo-2- thioxoimidazolidin-4-yl)phenyl)-2-(2-phenylacetamido)propanamide by HPLC analysis
Type: physicochemical
Settings: not given

Row | Structure (SMILES) | Stability
52 | C[C@H](NC(=O)OCc1ccccc1)C(=O)Nc1ccc(C2S/C(=N\c3cccc(F)c3)N(Cc3ccco3)C2=O)cc1 (stereo partly drawn) | Unstable
53 | C[C@H](NC(=O)Cc1ccccc1)C(=O)Nc1ccc(C2S/C(=N\c3cccc(F)c3)N(Cc3ccco3)C2=O)cc1 (stereo partly drawn) | Unstable
